The source made the active and inactive calls. The calls are words filed in the database; no cut-off is given here.
What was measured:
[1] = Antiproliferative activity against human Caov3 cells after 72 hrs by MTT assay; assay type: functional, cell-based; conditions: Caov-3, 72 h
Method in brief: (§1)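 Cells kept in exponential growth at 37 °C in humidified 5% CO2 with 2 mM L-glutamine, mycoplasma-checked. Compounds were applied over a dose range and viability was read by MTT relative to an untreated control. IC50 is the concentration giving a 50% decrease in viability. Values are mean ± SD of three independent experiments.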

LNCaP [2] = test: Antiproliferative activity against human LNCAP cells after 72 hrs by MTT assay; assay type: functional, cell-based; method in brief: as §1
PC-3 [3] = test: Antiproliferative activity against human PC3 cells after 72 hrs by MTT assay; assay type: functional, cell-based; conditions: PC-3, 72 h; method in brief: as §1
[4] = Antiproliferative activity against human […] cells after 72 hrs by MTT assay; assay type: functional, cell-based; method in brief: as §1
NCI/ADR-RES [5] = test: Ratio of doxorubicin IC50 to compound IC50 for human NCI/ADR-RES cells; assay type: functional
OVCAR-8 [6] = test: Antiproliferative activity against human OVCAR8 cells at 20 uM after 72 hrs by MTT assay; assay type: functional; conditions: OVCAR-8, 72 h
Method in brief: (§2)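 Each cell line in the panel was treated with 20 µM compound, with doxorubicin as reference. Exponentially growing cells were grown at 37 °C in 5% CO2. MTT read-out served as a surrogate of viable cell number, expressed as % inhibition versus an untreated control. Values are mean ± SD of three independent experiments.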

PC-3 [7] = test: Antiproliferative activity against human PC3 cells at 20 uM after 72 hrs by MTT assay; assay type: functional; conditions: PC-3, 72 h; method in brief: as §2
[8] = Antiproliferative activity against human Caov3 cells at 20 uM after 72 hrs by MTT assay; assay type: functional; conditions: Caov-3, 72 h; method in brief: as §2
OVCAR-8 [9] = test: Antiproliferative activity against human OVCAR8 cells at 20 uM after 72 hrs by MTT assay in presence of glutathione; assay type: functional, cell-based
NCI/ADR-RES [10] = test: Cell cycle arrest in human NCI/ADR-RES cells assessed as accumulation at G0/G1 phase at 10 uM after 24 hrs using propidium iodide staining by flow cytometry (reference value: 51%); assay type: functional
U2OS [11] = test: Antiproliferative activity against human U2OS cells after 72 hrs by MTT assay; assay type: functional, cell-based; method in brief: as §1
DU-145 [12] = test: Antiproliferative activity against human DU145 cells at 20 uM after 72 hrs by MTT assay; assay type: functional; conditions: DU-145, 72 h; method in brief: as §2
BXPC-3 [13] = test: Antiproliferative activity against human BxPC3 cells at 20 uM after 72 hrs by MTT assay; assay type: functional; conditions: BXPC-3, 72 h; method in brief: as §2
NCI/ADR-RES [14] = test: Antiproliferative activity against human NCI/ADR-RES cells at 20 uM after 72 hrs by MTT assay in presence of glutathione; assay type: functional
Method in brief: (§3)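 NCI/ADR-RES cells were pretreated for 2 h with 5 mM N-acetylcysteine or glutathione. Compound at 20 µM was then added for 72 h, with doxorubicin as positive control. Percent inhibition was measured by MTT.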

U2OS [15] = test: Antiproliferative activity against human U2OS cells at 20 uM after 72 hrs by MTT assay; assay type: functional; method in brief: as §2
NCI/ADR-RES [16] = test: Antiproliferative activity against human NCI/ADR-RES cells at 20 uM after 72 hrs by MTT assay in presence of N-acetylcysteine; assay type: functional; method in brief: as §3
NCI/ADR-RES [17] = test: Inhibition of colony formation in human NCI/ADR-RES cells after 24 hrs; assay type: functional, cell-based
Method in brief: (§4)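 NCI/ADR-RES cells were seeded at 100 cells/well and left to attach overnight. Serial compound dilutions were applied for 24 h, then washed out. Colonies grew in drug-free medium for 8-10 days and were fixed with 1% glutaraldehyde and stained with 2% crystal violet, 30 min each. Colonies were imaged and counted versus untreated control; values are means of ≥3 independent experiments.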

NCI/ADR-RES [18] = test: Antiproliferative activity against human NCI/ADR-RES cells after 72 hrs by MTT assay; assay type: functional, cell-based; method in brief: as §1
BXPC-3 [19] = test: Antiproliferative activity against human BxPC3 cells after 72 hrs by MTT assay; assay type: functional, cell-based; conditions: BXPC-3, 72 h; method in brief: as §1
[20] = Antiproliferative activity against human […] cells at 20 uM after 72 hrs by MTT assay; assay type: functional; method in brief: as §2
DU-145 [21] = test: Antiproliferative activity against human DU145 cells after 72 hrs by MTT assay; assay type: functional, cell-based; conditions: DU-145, 72 h; method in brief: as §1
OVCAR-8 [22] = test: Antiproliferative activity against human OVCAR8 cells after 72 hrs by MTT assay; assay type: functional, cell-based; conditions: OVCAR-8, 72 h; method in brief: as §1
NCI/ADR-RES [23] = test: Antiproliferative activity against human NCI/ADR-RES cells at 20 uM after 72 hrs by MTT assay; assay type: functional; method in brief: as §2
NCI/ADR-RES [24] = test: Cell cycle arrest in human NCI/ADR-RES cells assessed as accumulation at G2/M phase at 10 uM after 24 hrs using propidium iodide staining by flow cytometry (reference value: 35%); assay type: functional
MIA PaCa-2 [25] = test: Antiproliferative activity against human MIAPaCa2 cells at 20 uM after 72 hrs by MTT assay; assay type: functional; conditions: MIA PaCa-2, 72 h; method in brief: as §2
OVCAR-8 [26] = test: Antiproliferative activity against human OVCAR8 cells at 20 uM after 72 hrs by MTT assay in presence of N-acetylcysteine; assay type: functional, cell-based
NCI/ADR-RES [27] = test: Cell cycle arrest in human NCI/ADR-RES cells assessed as accumulation at S phase at 10 uM after 24 hrs using propidium iodide staining by flow cytometry (reference value: 14%); assay type: functional
LNCaP [28] = test: Increase of cleaved caspase-9 level in human LNCAP cells at 3 uM after 24 hrs by Western blot analysis; assay type: functional, cell-based
Method in brief: (§5)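 LNCaP cells were treated for 24 h, then lysed. Equal protein was run on 12% SDS-PAGE and blotted to PVDF. Membranes were blocked 1 h in 5% skim milk/TBS-0.1% Tween and probed overnight at 4 °C with anti-p53 or anti-caspase-9. A secondary antibody and ECL detection followed, with GAPDH as loading control.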

NCI/ADR-RES [29] = test: Inhibition of colony formation in human NCI/ADR-RES cells at 1 uM after 24 hrs; assay type: functional, cell-based; method in brief: as §4
LNCaP [30] = test: Up-regulation of p53 expression in human LNCAP cells at 3 uM after 24 hrs by Western blot analysis; assay type: functional, cell-based; method in brief: as §5
LNCaP [31] = test: Antiproliferative activity against human LNCAP cells at 20 uM after 72 hrs by MTT assay; assay type: functional; method in brief: as §2
MIA PaCa-2 [32] = test: Antiproliferative activity against human MIAPaCa2 cells after 72 hrs by MTT assay; assay type: functional, cell-based; conditions: MIA PaCa-2, 72 h; method in brief: as §1

SMILES: Cc1ccc(S(=O)(=O)Oc2ccc(NCc3ccc(N)cc3)c3c2C(=O)c2ccccc2C3=O)cc1
- IC50 [1]: 2500 nM
- IC50 (LNCaP [2]): 400 nM
- IC50 (PC-3 [3]): 6500 nM
- IC50 [4]: 3800 nM
- Ratio IC50 (NCI/ADR-RES [5]): > 25
- inhibition at 20 µM (OVCAR-8 [6]): 85.4%
- inhibition at 20 µM (PC-3 [7]): 75.8%
- inhibition at 20 µM [8]: 85.7%
- inhibition (OVCAR-8 [9]): Active
- inhibition at 10 µM (NCI/ADR-RES [10]): 30%
- IC50 (U2OS [11]): 2800 nM
- inhibition at 20 µM (DU-145 [12]): 87.2%
- inhibition at 20 µM (BXPC-3 [13]): 94%
- inhibition at 20 µM (NCI/ADR-RES [14]): > 60%
- inhibition at 20 µM (U2OS [15]): 92.3%
- inhibition at 20 µM (NCI/ADR-RES [16]): > 60%
- IC50 (NCI/ADR-RES [17]): 500 nM
- inhibition (NCI/ADR-RES [17]): Dose-dependent effect
- IC50 (NCI/ADR-RES [18]): 800 nM
- IC50 (BXPC-3 [19]): 1800 nM
- inhibition at 20 µM [20]: 75.1%
- IC50 (DU-145 [21]): 5400 nM
- IC50 (OVCAR-8 [22]): 3500 nM
- inhibition at 20 µM (NCI/ADR-RES [23]): 80.5%
- inhibition at 10 µM (NCI/ADR-RES [24]): 55%
- inhibition at 20 µM (MIA PaCa-2 [25]): 91.1%
- inhibition (OVCAR-8 [26]): Active
- inhibition at 10 µM (NCI/ADR-RES [27]): 25%
- Activity (LNCaP [28]): Active
- inhibition (NCI/ADR-RES [29]): Active
- Activity (LNCaP [30]): inactive
- inhibition at 20 µM (LNCaP [31]): 88.9%
- IC50 (MIA PaCa-2 [32]): 2700 nM

— ChEMBL document CHEMBL2440111, “Overcoming doxorubicin-resistance in the NCI/ADR-RES model cancer cell line by novel anthracene-9,10-dione derivatives” (Bioorg Med Chem Lett, 2013)
